According to ChEMBL document CHEMBL3813641, “Prediction and verification of novel peptide targets of protein tyrosine phosphatase 1B” (Bioorg Med Chem, 2016):

Experiments:
[1] = substrate: CC(C)[C@H](NC(=O)[C@@H](CCCCN)NC(=O)[C@@H](Cc1ccc(O)cc1)NC(=O)[C@H]1CCCN1C(=O)[C@H](Cc1ccc(O)cc1)NC(=O)[C@H]1CCCN1C(=O)[C@H](CCC(=O)O)NC(=O)[C@H](N)CCCCN)C(=O)N[C@H](CCCCN)C(=O)O; experiment: Substrate activity at PTP1B (unknown origin); details: Homo sapiens
Summary of the method: (§1)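 Synthetic phosphotyrosine peptides (N-acetylated, C-terminal amide, HPLC-purified) were incubated in vitro with purified PTP1B, and the released inorganic phosphate was detected with the EnzChek phosphate assay kit.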

[2] = substrate: NCCCC[C@H](NC(=O)[C@H](CCCCN)NC(=O)[C@@H]1CCCN1C(=O)[C@H](Cc1ccc(O)cc1)NC(=O)[C@H]1CCCN1C(=O)[C@H](CCCCN)NC(=O)[C@H](CCCCN)NC(=O)[C@H](CCCCN)NC(=O)[C@@H](N)CCCCN)C(=O)O; experiment: Ratio of Kcat to Km for recombinant human N-terminal His-tagged PTP1B (1 to 321 residues) expressed in Escherichia coli BL21(DE3) cells
[3] = substrate: CC[C@H](C)[C@H](N)C(=O)N[C@@H](CCC(=O)O)C(=O)N[C@@H](CC(=O)O)C(=O)N1CCC[C@H]1C(=O)N1CCC[C@@H]1C(=O)N[C@@H](Cc1ccc(O)cc1)C(=O)N1CCC[C@@H]1C(=O)N[C@@H](Cc1ccc(O)cc1)C(=O)NCC(=O)N[C@@H](CC(N)=O)C(=O)N[C@@H](CC(=O)O)C(=O)N[C@@H](CO)C(=O)N[C@@H](CC(=O)O)C(=O)O; experiment: (§2) Substrate activity at recombinant human N-terminal His-tagged PTP1B (1 to 321 residues) expressed in Escherichia coli BL21(DE3) cells assessed as inorganic phosphate release after 30 mins by spectrophotometric method; summary of the method: as §1
[4] = substrate: NCCCC[C@H](NC(=O)[C@H](CCCCN)NC(=O)[C@@H]1CCCN1C(=O)[C@H](Cc1ccc(O)cc1)NC(=O)[C@H]1CCCN1C(=O)[C@H](CCCCN)NC(=O)[C@H](CCCCN)NC(=O)[C@H](CCCCN)NC(=O)[C@@H](N)CCCCN)C(=O)O; experiment: as §2; summary of the method: as §1
[5] = substrate: CC(C)[C@H](NC(=O)[C@H](CC(=O)O)NC(=O)[C@H](CCC(=O)O)NC(=O)[C@H](CC(N)=O)NC(=O)[C@@H](N)CC(=O)O)C(=O)N1CCC[C@@H]1C(=O)N[C@@H](Cc1ccc(O)cc1)C(=O)N[C@H](C(=O)N[C@@H](Cc1ccccc1)C(=O)N[C@@H](CCCCN)C(=O)N[C@H](C(=O)N1CCC[C@H]1C(=O)O)[C@@H](C)O)[C@@H](C)O; experiment: as §2; summary of the method: as §1
[6] = substrate: CC[C@H](C)[C@H](NC(=O)[C@@H]1CCCN1C(=O)[C@H](CO)NC(=O)[C@H](CCCCN)NC(=O)[C@H](Cc1ccc(O)cc1)NC(=O)[C@H]1CCCN1C(=O)[C@@H](NC(=O)[C@@H]1CCCN1C(=O)[C@H](CC(N)=O)NC(=O)[C@H](CCC(=O)O)NC(=O)[C@@H](N)CCC(N)=O)[C@@H](C)CC)C(=O)N[C@@H](CC(N)=O)C(=O)O; experiment: as §2; summary of the method: as §1
[7] = substrate: C[C@@H](O)[C@H](NC(=O)[C@@H](N)CO)C(=O)N[C@@H](CCC(=O)O)C(=O)N1CCC[C@H]1C(=O)N[C@@H](CCC(N)=O)C(=O)N1CCC[C@@H]1C(=O)N[C@@H](Cc1ccc(O)cc1)C(=O)N[C@@H](CCC(N)=O)C(=O)N1CCC[C@H]1C(=O)NCC(=O)N[C@@H](CCC(=O)O)C(=O)N[C@@H](CC(N)=O)C(=O)O; experiment: as §2; summary of the method: as §1
[8] = substrate: CC[C@H](C)[C@H](NC(=O)[C@H](CC(=O)O)NC(=O)[C@H](CCC(=O)O)NC(=O)[C@H](CCC(=O)O)NC(=O)[C@@H](N)CCC(=O)O)C(=O)N1CCC[C@@H]1C(=O)N[C@@H](Cc1ccc(O)cc1)C(=O)N[C@@H](CCC(=O)O)C(=O)N[C@H](C(=O)N[C@@H](CC(C)C)C(=O)N1CCC[C@H]1C(=O)N[C@@H](CC(=O)O)C(=O)O)C(C)C; experiment: as §2; summary of the method: as §1
[9] = substrate: CC(C)C[C@@H](N)C(=O)NCC(=O)N[C@@H](CO)C(=O)N[C@@H](CCCNC(=N)N)C(=O)N[C@@H](C)C(=O)N1CCC[C@@H]1C(=O)N[C@H](Cc1ccc(O)cc1)C(=O)N1CCC[C@H]1C(=O)N[C@@H](Cc1cnc[nH]1)C(=O)N[C@H](Cc1ccccc1)C(=O)N[C@H](CS)C(=O)N[C@H](C)C(=O)O; experiment: as §2; summary of the method: as §1
[10] = substrate: CC[C@H](C)[C@H](NC(=O)[C@@H]1CCCN1C(=O)[C@H](CCC(=O)O)NC(=O)[C@H](C)NC(=O)[C@H](Cc1ccc(O)cc1)NC(=O)[C@H]1CCCN1C(=O)[C@H](CC(N)=O)NC(=O)[C@H](CC(=O)O)NC(=O)[C@H](CO)NC(=O)[C@@H]1CCCN1C(=O)[C@@H](N)CC(=O)O)C(=O)N[C@@H](CC(=O)O)C(=O)O; experiment: as §2; summary of the method: as §1

B1: Tyrosine-protein phosphatase non-receptor type 1 (Homo sapiens), P18031 (protein)
chain: MEMEKEFEQIDKSGSWAAIYQDIRHEASDFPCRVAKLPKNKNRNRYRDVSPFDHSRIKLHQEDNDYINASLIKMEEAQRSYILTQGPLPNTCGHFWEMVWEQKSRGVVMLNRVMEKGSLKCAQYWPQKEEKEMIFEDTNLKLTLISEDIKSYYTVRQLELENLTTQETREILHFHYTTWPDFGVPESPASFLNFLFKVRESGSLSPEHGPVVVHCSAGIGRSGTFCLADTCLLLMDKRKDPSSVDIKKVLLEMRKFRMGLIQTADQLRFSYLAVIEGAKFIMGDSSVQDQWKELSHEDLEPPPEHIPPPPRPPKRILEPHNGKCREFFPNHQWVKEETQEDKDCPIKEEKGSPLNAAPYGIESMSQDTEVRSRVVGGSLRGAQAASPAKGEPSLPEKDEDHALSYWKPFLVNMCVATVLTAGAYLCYRFLFNSNT
Km [1]: 12.7 µM | kcat/Km [2]: Not Active | Km [3]: 20.1 µM | Km [4]: Not Active | Km [5]: 17.1 µM | Km [6]: 21.7 µM | Km [7]: 29.1 µM | Km [8]: 14.7 µM | Km [9]: > 300 µM | Km [10]: 28.5 µM
